PMC6361391 (Chemical communications (Cambridge, England), 2017)
Values after ≈ are worked out from the molar mass of the structure shown. Where a SMILES comes first, the peptide text is derived from it. Bridges are numbered along the chain shown (N, C = ends). [ ]: non-standard residue; d: D form. d(aIle) = CC[C@H](C)[C@@H](N)C(=O)O; dNMeF = CN[C@H](Cc1ccccc1)C(=O)O

Key:
[1] = tested on: Enterococcus durans ATCC 6056; assay type: cell-based
[2] = tested on: Escherichia coli ATCC 10798; assay type: cell-based
[3] = tested on: Staphylococcus aureus ATCC 29213; assay type: cell-based
[4] = tested on: Gram-positive bacteria; experiment: MIC assays, overall activity across the Gram-positive bacteria; assay type: cell-based; conditions: overall grade (good, moderate, poor) from the MIC assays
Summary of the method: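 Five Gram-positive species, with E. coli as a Gram-negative negative control and the parent natural antibiotic as a positive control. The test compound was tested at 32, 16, 8, 4, 2, 1, 0.5 and 0.25 μg/mL (final), diluted from a 10 mg/mL stock in sterilized DMSO. Minimum inhibitory concentration was the read-out.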

[5] = tested on: Staphylococcus epidermidis ATCC 14990; assay type: cell-based
[6] = tested on: Streptococcus salivarius ATCC 13419; assay type: cell-based
[7] = assay type: physicochemical; conditions: pH 7.4
[8] = tested on: Bacillus subtilis ATCC 6051; assay type: cell-based
[9] = cited from earlier work

Compound | MIC, Enterococcus durans ATCC 6056 [1] | MIC, Escherichia coll ATCC 10798 [2] | MIC, Staphylococcus aureus ATCC 29213 [3] | antibiotic activity [4] | MIC, Staphylococcus epidermidis ATCC 14990 [5] | MIC, Streptococcus salivarius ATCC 13419 [6] | solubility in PBS buffer [7] | MIC, Bacillus subtilis ATCC 6051 [8] | antibiotic activity ([9]; lysine scan of Arg10-teixobactin) | MIC values reported previously ([9]; earlier report of the same group) | loss in activity relative to Arg10-teixobactin ([9]; residues 1 to 5 replaced with a dodecanoyl group)
CC[C@H](C)[C@H](NC(=O)[C@@H](Cc1ccccc1)NC)C(=O)N[C@@H](CO)C(=O)N[C@H](CCC(N)=O)C(=O)N[C@@H](C(=O)N[C@H](C(=O)N[C@@H](CO)C(=O)N[C@H]1C(=O)N[C@@H](C)C(=O)N[C@@H](C)C(=O)N[C@@H]([C@@H](C)CC)C(=O)O[C@H]1C)[C@@H](C)CC)[C@@H](C)CC [Ala10-teixobactin] | 8 µg/mL (≈ 6.9 µM) | >32 µg/mL | 1 µg/mL (≈ 0.863 µM) | moderate | 4 µg/mL (≈ 3.45 µM) | 1 µg/mL (≈ 0.863 µM) |  |  |  |  | 
CC[C@H](C)[C@H](NC(=O)[C@@H](C)NC)C(=O)N[C@@H](CO)C(=O)N[C@H](CCC(N)=O)C(=O)N[C@@H](C(=O)N[C@H](C(=O)N[C@@H](CO)C(=O)N[C@H]1C(=O)N[C@@H](C)C(=O)N[C@@H](CCCCN)C(=O)N[C@@H]([C@@H](C)CC)C(=O)O[C@H]1C)[C@@H](C)CC)[C@@H](C)CC [N-Me-D-Ala1,Lys10-teixobactin] | >32 µg/mL | >32 µg/mL | >32 µg/mL | poor | >32 µg/mL | >32 µg/mL | good | >32 µg/mL |  |  | 
Lys3,Arg10-teixobactin |  |  |  |  |  |  |  |  | active |  | 
CC[C@H](C)[C@H](NC(=O)[C@@H](Cc1ccccc1)NC)C(=O)N[C@@H](CO)C(=O)N[C@H](CCC(N)=O)C(=O)N[C@@H](C(=O)N[C@H](C(=O)N[C@@H](CO)C(=O)N[C@H]1C(=O)N[C@@H](C)C(=O)N[C@@H](CCCCN)C(=O)N[C@@H]([C@@H](C)CC)C(=O)O[C@H]1C)[C@@H](C)CC)[C@@H](C)CC [Lys10-teixobactin] | 2 µg/mL (≈ 1.64 µM) | >32 µg/mL | 0.5 µg/mL (≈ 0.411 µM) | good | 0.5 to 1 µg/mL | 0.5 µg/mL (≈ 0.411 µM) |  | 1 µg/mL (≈ 0.822 µM) |  | 0.25 to 1 µg/mL | 
lipobactin |  |  |  |  |  |  |  |  |  |  | two- to fourfold loss in activity
CC[C@H](C)[C@H](NC(=O)[C@@H](Cc1ccccc1)NC)C(=O)N[C@@H](CO)C(=O)N[C@H](CCC(N)=O)C(=O)N[C@@H](C(=O)N[C@H](C(=O)N[C@@H](C)C(=O)N[C@H]1C(=O)N[C@@H](C)C(=O)N[C@@H](CCCCN)C(=O)N[C@@H]([C@@H](C)CC)C(=O)O[C@H]1C)[C@@H](C)CC)[C@@H](C)CC [Ala7,Lys10-teixobactin] (H-[dNMeF]IS[dQ][d(aIle)]IA[dT]AKI; ester 8-C) | >32 µg/mL | >32 µg/mL | >32 µg/mL | poor | 32 µg/mL (≈ 26.7 µM) |  | good | 32 µg/mL (≈ 26.7 µM) |  |  | 
CC[C@H](C)[C@H](NC(=O)[C@@H](Cc1ccccc1)NC)C(=O)N[C@@H](C)C(=O)N[C@H](CCC(N)=O)C(=O)N[C@@H](C(=O)N[C@H](C(=O)N[C@@H](CO)C(=O)N[C@H]1C(=O)N[C@@H](C)C(=O)N[C@@H](CCCCN)C(=O)N[C@@H]([C@@H](C)CC)C(=O)O[C@H]1C)[C@@H](C)CC)[C@@H](C)CC [Ala3,Lys10-teixobactin] (H-[dNMeF]IA[dQ][d(aIle)]IS[dT]AKI; ester 8-C) | 4 µg/mL (≈ 3.33 µM) | >32 µg/mL | 0.5 µg/mL (≈ 0.416 µM) | good | 1 µg/mL (≈ 0.833 µM) | 0.5 µg/mL (≈ 0.416 µM) |  | 1 µg/mL (≈ 0.833 µM) |  |  | 
CC[C@H](C)[C@H](NC(=O)[C@@H](Cc1ccccc1)NC)C(=O)N[C@@H](CO)C(=O)N[C@H](CCC(N)=O)C(=O)N[C@@H](C(=O)N[C@H](C(=O)N[C@@H](CO)C(=O)N[C@H]1C(=O)N[C@@H](C)C(=O)N[C@@H](CCCCN)C(=O)N[C@@H](C)C(=O)O[C@H]1C)[C@@H](C)CC)[C@@H](C)CC [Lys10,Ala11-teixobactin] (H-[dNMeF]IS[dQ][d(aIle)]IS[dT]AKA; ester 8-C) | >32 µg/mL | >32 µg/mL | 4 µg/mL (≈ 3.41 µM) | moderate | 8 µg/mL (≈ 6.81 µM) | 2 µg/mL (≈ 1.7 µM) | good | 8 µg/mL (≈ 6.81 µM) |  |  | 
CC[C@H](C)[C@H](NC(=O)[C@H](NC(=O)[C@@H](CCC(N)=O)NC(=O)[C@H](CO)NC(=O)[C@H](C)NC(=O)[C@@H](Cc1ccccc1)NC)[C@@H](C)CC)C(=O)N[C@@H](CO)C(=O)N[C@H]1C(=O)N[C@@H](C)C(=O)N[C@@H](CCCCN)C(=O)N[C@@H]([C@@H](C)CC)C(=O)O[C@H]1C [Ala2,Lys10-teixobactin] (H-[dNMeF]AS[dQ][d(aIle)]IS[dT]AKI; ester 8-C) | >32 µg/mL | >32 µg/mL | >32 µg/mL | poor | 32 µg/mL (≈ 27.2 µM) | 32 µg/mL (≈ 27.2 µM) | good | 32 µg/mL (≈ 27.2 µM) |  |  | 
CC[C@H](C)[C@H](NC(=O)[C@@H](Cc1ccccc1)NC)C(=O)N[C@@H](CO)C(=O)N[C@H](C)C(=O)N[C@@H](C(=O)N[C@H](C(=O)N[C@@H](CO)C(=O)N[C@H]1C(=O)N[C@@H](C)C(=O)N[C@@H](CCCCN)C(=O)N[C@@H]([C@@H](C)CC)C(=O)O[C@H]1C)[C@@H](C)CC)[C@@H](C)CC [D-Ala4,Lys10-teixobactin] (H-[dNMeF]IS[dA][d(aIle)]IS[dT]AKI; ester 8-C) |  | >32 µg/mL | 1 µg/mL (≈ 0.862 µM) | moderate | 4 µg/mL (≈ 3.45 µM) | 2 µg/mL (≈ 1.72 µM) | good | 4 µg/mL (≈ 3.45 µM) |  |  | 
CC[C@H](C)[C@H](NC(=O)[C@@H](Cc1ccccc1)NC)C(=O)N[C@@H](CO)C(=O)N[C@H](CCC(N)=O)C(=O)N[C@@H](C(=O)N[C@@H](C)C(=O)N[C@@H](CO)C(=O)N[C@H]1C(=O)N[C@@H](C)C(=O)N[C@@H](CCCCN)C(=O)N[C@@H]([C@@H](C)CC)C(=O)O[C@H]1C)[C@@H](C)CC [Ala6,Lys10-teixobactin] (H-[dNMeF]IS[dQ][d(aIle)]AS[dT]AKI; ester 8-C) | >32 µg/mL | >32 µg/mL | >32 µg/mL | poor | >32 µg/mL | >32 µg/mL | good | >32 µg/mL |  |  | 
CC[C@H](C)[C@H](NC(=O)[C@@H](C)NC(=O)[C@@H](CCC(N)=O)NC(=O)[C@H](CO)NC(=O)[C@@H](NC(=O)[C@@H](Cc1ccccc1)NC)[C@@H](C)CC)C(=O)N[C@@H](CO)C(=O)N[C@H]1C(=O)N[C@@H](C)C(=O)N[C@@H](CCCCN)C(=O)N[C@@H]([C@@H](C)CC)C(=O)O[C@H]1C [D-Ala5,Lys10-teixobactin] (HELM PEPTIDE1{[CN[C@H](Cc1ccccc1)C(=O)[*:2]].I.S.[dQ].[dA].I.S.[C[C@H](O[*:3])[C@@H](N[*:1])C(=O)[*:2]].A.K.I}$PEPTIDE1,PEPTIDE1,8:R3-11:R2$$$V2.0) | >32 µg/mL | >32 µg/mL | >32 µg/mL | poor |  |  | good |  |  |  | 
